Measurements taken from ChEMBL document CHEMBL2384906, “Biological activity, design, synthesis and structure activity relationship of some novel derivatives of curcumin containing sulfonamides” (Eur J Med Chem, 2013).
Converted amounts (≈) assume the structure as drawn. The source made the active and inactive calls. The rule behind the calls is not given here.

Legend:
Mus musculus = assay: Antiinflammatory activity in mouse assessed as inhibition of carrageenan-induced increase in paw volume at 200 mg/kg administered 1 hr prior to carrageenan challenge measured after 3 hrs relative to control; type: functional
Procedure, shortened: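 Mice were fasted 2 h and placed in groups of five. Controls received saline i.p. Phenylbutazone was given at 100 mg/kg i.p., curcumin at 200 mg/kg i.p., and derivatives at 200 mg/kg. After 1 h, 0.1 mL of 1% carrageenan in saline was injected subplantar into the right hind paw. Paw volume was followed by plethysmometer for 3 h, and % inhibition was calculated as (Vc − Vt)/Vc × 100.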

HCT-116 = assay: Cytotoxicity against human HCT116 cells after 24 hrs by MTT assay; type: functional, cell-based
Procedure, shortened: (§1)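 The MTT assay seeded 5 × 10⁴ cells per well and grew them 24 h in RPMI 1640 with compound at 2.5–200 µM. Medium without cells was the blank and adriamycin the positive control. MTT was added for 4 h at 37 °C, formazan was solubilised, and absorbance was read at 570 nm. IC50 is the concentration that cuts viability 50% against untreated cells.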

QG-56 = assay: Cytotoxicity against human QG56 cells after 24 hrs by MTT assay; type: functional, cell-based; procedure, shortened: as §1
HeLa = assay: Cytotoxicity against human HeLa cells after 24 hrs by MTT assay; type: functional, cell-based; procedure, shortened: as §1
HepG2 = assay: Cytotoxicity against human HepG2 cells after 24 hrs by MTT assay; type: functional, cell-based; procedure, shortened: as §1
Trichoderma viride [1] = assay: Antifungal activity against Trichoderma viride MTCC 1107 after 48 hrs; type: functional; conditions: MTCC 1107, 48 h
Trichoderma viride [2] = assay: Antifungal activity against Trichoderma viride MTCC 1107 assessed as zone of inhibition at 20 uM after 48 hrs by disc diffusion method; type: functional; conditions: MTCC 1107, 48 h, read-out: IZ
Procedure, shortened: (§2)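 Spores from 4-day potato dextrose agar cultures, suspended in sterile water at 1.5 × 10⁵ CFU/mL. 0.2 mL was spread on potato dextrose agar. 5 mm filter-paper discs soaked with test compound were laid on the lawn. Incubation was 48 h at 28 °C, then the inhibition zone was measured in mm. Fluconazole was the positive control and acetone the negative control.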

Trichoderma viride [3] = assay: Antifungal activity against Trichoderma viride MTCC 1107 assessed as zone of inhibition at 40 uM after 48 hrs by disc diffusion method; type: functional; conditions: MTCC 1107, 48 h, read-out: IZ; procedure, shortened: as §2
Trichoderma viride [4] = assay: Antifungal activity against Trichoderma viride MTCC 1107 assessed as zone of inhibition at 80 uM after 48 hrs by disc diffusion method; type: functional; conditions: MTCC 1107, 48 h, read-out: IZ; procedure, shortened: as §2
Curvularia lunata [5] = assay: Antifungal activity against Curvularia lunata MTCC 581 after 48 hrs; type: functional; conditions: MTCC 581, 48 h
Curvularia lunata [6] = assay: Antifungal activity against Curvularia lunata MTCC 581 assessed as zone of inhibition at 20 uM after 48 hrs by disc diffusion method; type: functional; conditions: MTCC 581, 48 h, read-out: IZ; procedure, shortened: as §2
Curvularia lunata [7] = assay: Antifungal activity against Curvularia lunata MTCC 581 assessed as zone of inhibition at 40 uM after 48 hrs by disc diffusion method; type: functional; conditions: MTCC 581, 48 h, read-out: IZ; procedure, shortened: as §2
Aspergillus flavus [8] = assay: Antifungal activity against Aspergillus flavus MTCC 1021 after 48 hrs; type: functional; conditions: MTCC 1021, 48 h
Curvularia lunata [9] = assay: Antifungal activity against Curvularia lunata MTCC 581 assessed as zone of inhibition at 80 uM after 48 hrs by disc diffusion method; type: functional; conditions: MTCC 581, 48 h, read-out: IZ; procedure, shortened: as §2
Aspergillus flavus [10] = assay: Antifungal activity against Aspergillus flavus MTCC 1021 assessed as zone of inhibition at 20 uM after 48 hrs by disc diffusion method; type: functional; conditions: MTCC 1021, 48 h, read-out: IZ; procedure, shortened: as §2
Aspergillus flavus [11] = assay: Antifungal activity against Aspergillus flavus MTCC 1021 assessed as zone of inhibition at 40 uM after 48 hrs by disc diffusion method; type: functional; conditions: MTCC 1021, 48 h, read-out: IZ; procedure, shortened: as §2
Aspergillus flavus [12] = assay: Antifungal activity against Aspergillus flavus MTCC 1021 assessed as zone of inhibition at 80 uM after 48 hrs by disc diffusion method; type: functional; conditions: MTCC 1021, 48 h, read-out: IZ; procedure, shortened: as §2
Aspergillus niger [13] = assay: Antifungal activity against Aspergillus niger MTCC 1108 after 48 hrs; type: functional; conditions: MTCC 1108, 48 h
Aspergillus niger [14] = assay: Antifungal activity against Aspergillus niger MTCC 1108 assessed as zone of inhibition at 20 uM after 48 hrs by disc diffusion method; type: functional; conditions: MTCC 1108, 48 h, read-out: IZ; procedure, shortened: as §2
Aspergillus niger [15] = assay: Antifungal activity against Aspergillus niger MTCC 1108 assessed as zone of inhibition at 40 uM after 48 hrs by disc diffusion method; type: functional; conditions: MTCC 1108, 48 h, read-out: IZ; procedure, shortened: as §2
Aspergillus niger [16] = assay: Antifungal activity against Aspergillus niger MTCC 1108 assessed as zone of inhibition at 80 uM after 48 hrs by disc diffusion method; type: functional; conditions: MTCC 1108, 48 h, read-out: IZ; procedure, shortened: as §2
Escherichia coli [17] = assay: Antimicrobial activity against Escherichia coli ATCC 35218 after 24 hrs by broth micro serial dilution method; type: functional; conditions: ATCC 35218, 24 h
Procedure, shortened: (§3)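 This was broth microdilution in autoclaved Mueller-Hinton broth. 150 µL of compound per well was serially diluted […], and 50 µL of test organism was added. Plates were incubated 24 h at 37 °C and optical density was read.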

Escherichia coli [18] = assay: Antimicrobial activity against Escherichia coli ATCC 35218 assessed as diameter of inhibition zone at 80 uM after 24 hrs by Kirby -Baur disc diffusion method; type: functional
Procedure, shortened: (§4)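 Kirby-Bauer disc diffusion was used. Acetone stocks (160 µM) were serially doubled down to 80, 40 and 20 µM. 4 µL of each went onto 5 mm sterile paper discs, which were dried 30 min at 50 °C. Inoculum was 1.5 × 10⁸ CFU/mL diluted to 3 × 10² CFU/mL, and 50 µL was spread on Mueller-Hinton agar. After 24 h at 37 °C the inhibition-zone diameter was measured. Ciprofloxacin served as positive control.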

Pseudomonas aeruginosa [19] = assay: Antimicrobial activity against Pseudomonas aeruginosa ATCC 15499 after 24 hrs by broth micro serial dilution method; type: functional; conditions: ATCC 15499, 24 h; procedure, shortened: as §3
Pseudomonas aeruginosa [20] = assay: Antimicrobial activity against Pseudomonas aeruginosa ATCC 15499 assessed as diameter of inhibition zone at 80 uM after 24 hrs by Kirby -Baur disc diffusion method; type: functional; procedure, shortened: as §4
Salmonella typhi [21] = assay: Antimicrobial activity against Salmonella typhi ATCC 23564 after 24 hrs by broth micro serial dilution method; type: functional; conditions: Salmonella enterica subsp. enterica serovar Typhi
Salmonella typhi [22] = assay: Antimicrobial activity against Salmonella typhi ATCC 23564 assessed as diameter of inhibition zone at 80 uM after 24 hrs by Kirby -Baur disc diffusion method; type: functional; conditions: Salmonella enterica subsp. enterica serovar Typhi
Bacillus cereus [23] = assay: Antimicrobial activity against Bacillus cereus MTCC 7350 after 24 hrs by broth micro serial dilution method; type: functional; conditions: MTCC 7350, 24 h; procedure, shortened: as §3
Bacillus cereus [24] = assay: Antimicrobial activity against Bacillus cereus MTCC 7350 assessed as diameter of inhibition zone at 20 uM after 24 hrs by Kirby -Baur disc diffusion method; type: functional; procedure, shortened: as §4
Bacillus cereus [25] = assay: Antimicrobial activity against Bacillus cereus MTCC 7350 assessed as diameter of inhibition zone at 40 uM after 24 hrs by Kirby -Baur disc diffusion method; type: functional; procedure, shortened: as §4
Bacillus cereus [26] = assay: Antimicrobial activity against Bacillus cereus MTCC 7350 assessed as diameter of inhibition zone at 80 uM after 24 hrs by Kirby -Baur disc diffusion method; type: functional; conditions: MTCC 7350, 24 h, read-out: DIZ; procedure, shortened: as §4
Staphylococcus aureus [27] = assay: Antimicrobial activity against Staphylococcus aureus ATCC 11632 after 24 hrs by broth micro serial dilution method; type: functional; conditions: ATCC 11632, 24 h; procedure, shortened: as §3
Staphylococcus aureus [28] = assay: Antimicrobial activity against Staphylococcus aureus ATCC 11632 assessed as diameter of inhibition zone at 20 uM after 24 hrs by Kirby -Baur disc diffusion method; type: functional; procedure, shortened: as §4
Staphylococcus aureus [29] = assay: Antimicrobial activity against Staphylococcus aureus ATCC 11632 assessed as diameter of inhibition zone at 40 uM after 24 hrs by Kirby -Baur disc diffusion method; type: functional; procedure, shortened: as §4
Staphylococcus aureus [30] = assay: Antimicrobial activity against Staphylococcus aureus ATCC 11632 assessed as diameter of inhibition zone at 80 uM after 24 hrs by Kirby -Baur disc diffusion method; type: functional; conditions: ATCC 11632, 24 h, read-out: DIZ; procedure, shortened: as §4

Structure (SMILES): COc1cc(/C=C/C(=O)C(/N=N/c2ccc(S(=O)(=O)Nc3nc(C)cc(C)n3)cc2)=C(O)/C=C/c2ccc(O)c(OC)c2)ccc1O
- inhibition in vivo at 200 mg/kg (Mus musculus): 33.8%
- IC50 (HCT-116): Not Active
- IC50 (QG-56): 100 µM
- IC50 (HeLa): 50 µM
- IC50 (HepG2): > 100 µM
- MIC (Trichoderma viride [1]): 20 µM (≈ 13.2 µg/mL)
- zone of inhibition at 20 µM (Trichoderma viride [2]): 18 mm
- zone of inhibition at 40 µM (Trichoderma viride [3]): 19 mm
- zone of inhibition at 80 µM (Trichoderma viride [4]): 22 mm
- MIC (Curvularia lunata [5]): 20 µM (≈ 13.2 µg/mL)
- zone of inhibition at 20 µM (Curvularia lunata [6]): 18 mm
- zone of inhibition at 40 µM (Curvularia lunata [7]): 19 mm
- MIC (Aspergillus flavus [8]): 40 µM (≈ 26.3 µg/mL)
- zone of inhibition at 80 µM (Curvularia lunata [9]): 22 mm
- zone of inhibition at 20 µM (Aspergillus flavus [10]): 11 mm
- zone of inhibition at 40 µM (Aspergillus flavus [11]): 13 mm
- zone of inhibition at 80 µM (Aspergillus flavus [12]): 14 mm
- MIC (Aspergillus niger [13]): 40 µM (≈ 26.3 µg/mL)
- zone of inhibition at 20 µM (Aspergillus niger [14]): 9 mm
- zone of inhibition at 40 µM (Aspergillus niger [15]): 12 mm
- zone of inhibition at 80 µM (Aspergillus niger [16]): 14 mm
- MIC (Escherichia coli [17]): > 80 µM
- diameter of the inhibition zone (DIZ) (Escherichia coli [18]): inactive
- MIC (Pseudomonas aeruginosa [19]): > 80 µM
- diameter of the inhibition zone (DIZ) (Pseudomonas aeruginosa [20]): inactive
- MIC (Salmonella typhi [21]): inactive
- diameter of the inhibition zone (DIZ) (Salmonella typhi [22]): inactive
- MIC (Bacillus cereus [23]): > 80 µM
- diameter of the inhibition zone (DIZ) (Bacillus cereus [24]): inactive
- diameter of the inhibition zone (DIZ) (Bacillus cereus [25]): inactive
- zone of inhibition at 80 µM (Bacillus cereus [26]): 11 mm
- MIC (Staphylococcus aureus [27]): > 80 µM
- diameter of the inhibition zone (DIZ) (Staphylococcus aureus [28]): inactive
- diameter of the inhibition zone (DIZ) (Staphylococcus aureus [29]): inactive
- zone of inhibition at 80 µM (Staphylococcus aureus [30]): 10 mm
